Assay results reported in ChEMBL document CHEMBL1122522, “Conformationally restricted retinoids” (1984).

Tests used:
Cricetinae gen. sp. [1] = assay: Activity of compound the was expressed as ratio of active hamster tracheal organ cultures(TOC) to the total cultures at 10e-9 M concentration; 2/7; type: functional, Cricetulus griseus, Trachea
Outline: (§1)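 Tracheal organ cultures came from vitamin A-deficient hamsters. Each culture was scored for reversal of keratinization and reported as active cultures out of total cultures at each retinoid concentration tested (10⁻⁸ to 10⁻¹² M). The protocol followed earlier published methods.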

[2] = molecular target: T1, Ornithine decarboxylase (Mus musculus) (UniProt P00860); assay: Inhibition of the induction of ornithine decarboxylase in mouse epidermis by the tumor promoter 12-O-tetradecanoylphorbol-13-acetate (ODC) at dose 17 nmol * * inhibition not significant
T1 sequence (whole entry): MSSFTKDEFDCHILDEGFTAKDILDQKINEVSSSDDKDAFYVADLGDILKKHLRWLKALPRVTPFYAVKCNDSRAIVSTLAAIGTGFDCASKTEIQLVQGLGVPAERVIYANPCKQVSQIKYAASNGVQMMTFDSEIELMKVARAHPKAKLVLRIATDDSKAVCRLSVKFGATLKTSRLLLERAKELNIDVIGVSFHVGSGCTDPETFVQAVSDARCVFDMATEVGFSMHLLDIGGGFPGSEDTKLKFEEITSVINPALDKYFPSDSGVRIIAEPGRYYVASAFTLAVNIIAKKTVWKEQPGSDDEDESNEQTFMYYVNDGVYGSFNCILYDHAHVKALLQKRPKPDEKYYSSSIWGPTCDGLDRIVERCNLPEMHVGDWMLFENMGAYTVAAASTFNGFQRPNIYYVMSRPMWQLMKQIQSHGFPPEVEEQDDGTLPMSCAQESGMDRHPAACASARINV

[3] = molecular target: T1, Ornithine decarboxylase (Mus musculus); assay: Inhibition of the induction of ornithine decarboxylase in mouse epidermis by the tumor promoter 12-O-tetradecanoylphorbol-13-acetate (ODC) at dose 1.7 nmol * * inhibition not significant
Cricetinae gen. sp. [4] = assay: Activity of compound the was expressed as ratio of active hamster tracheal organ cultures(TOC) to the total cultures at 10e-10 M concentration; 1/7; type: functional, Cricetulus griseus, Trachea; outline: as §1
Cricetinae gen. sp. [5] = assay: Activity of compound the was expressed as ratio of active hamster tracheal organ cultures(TOC) to the total cultures at 10e-8 M concentration; 3/7; type: functional, Cricetulus griseus, Trachea; outline: as §1
Cricetinae gen. sp. [6] = assay: Molarity required to effect reversal of keratinization in 50% of cultures.; type: functional, Cricetulus griseus
Cricetinae gen. sp. [7] = assay: Activity of compound the was expressed as ratio of active hamster tracheal organ cultures(TOC) to the total cultures at 10e-9 M concentration; 5/19; type: functional, Cricetulus griseus, Trachea; outline: as §1
Cricetinae gen. sp. [8] = assay: Activity of compound the was expressed as ratio of active hamster tracheal organ cultures(TOC) to the total cultures at 10e-9 M concentration; 1/6; type: functional, Cricetulus griseus, Trachea; outline: as §1
[9] = molecular target: T1, Ornithine decarboxylase (Mus musculus); assay: Inhibition of the induction of ornithine decarboxylase in mouse epidermis by the tumor promoter 12-O-tetradecanoylphorbol-13-acetate (ODC) at dose 1.7 nmol; Inhibition not significant
Cricetinae gen. sp. [10] = assay: Molarity required to effect reversal of keratinization in 50% of the cultures; type: functional, Cricetulus griseus
Outline: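 Tracheal organ cultures from vitamin A-deficient hamsters were scored for reversal of keratinization across a range of molar retinoid concentrations. The value is the concentration reversing keratinization in 50% of cultures, read from active/total culture counts.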

[11] = molecular target: T1, Ornithine decarboxylase (Mus musculus); assay: Inhibition of the induction of ornithine decarboxylase in mouse epidermis by the tumor promoter 12-O-tetradecanoylphorbol-13-acetate (ODC) at dose 17 nmol; Inhibition not significant
Cricetinae gen. sp. [12] = assay: Activity of compound the was expressed as ratio of active hamster tracheal organ cultures(TOC) to the total cultures at 10e-10 M concentration; 2/7; type: functional, Cricetulus griseus, Trachea; outline: as §1

SMILES | Activity (Cricetinae gen. sp. [1]) | inhibition [2] | inhibition [3] | Activity (Cricetinae gen. sp. [4]) | Activity (Cricetinae gen. sp. [5]) | ED50 (Cricetinae gen. sp. [6]) | Activity (Cricetinae gen. sp. [7]) | Activity (Cricetinae gen. sp. [8]) | inhibition [9] | ED50 (Cricetinae gen. sp. [10]) | inhibition [11] | Activity (Cricetinae gen. sp. [12])
CCOC(=O)c1ccc([C@H]2CC2c2ccc3c(c2)C2CCC3C2)cc1 (stereo partly drawn) | 29% | 4% | 0% | 1% | 3% | >1e-08 | – | – | – | – | – | –
CCOC(=O)/C=C(C)/C=C/C=C(C)/C=C/C1=CC2CCC1C2 (stereo not drawn) | – | – | – | – | – | >1e-09 | 26% | – | – | – | – | –
CCOC(=O)c1cccc(/C=C(C)/C=C/C2=C(C)CCCC2(C)C)c1 | – | – | – | – | – | – | – | 1% | 13% | >1e-08 | 6% | 2%
